Article PMC10693930 (Biochemistry, 2023)
Numbering of substitutions follows the chain as printed. In names and notes the source's numbering stands.

How the values were obtained:
WT SaPC [1] = target: T1, WT SaPC (Staphylococcus aureus, UniProt A0A0H3JRU9); experiment: Pyruvate carboxylation inhibition assay with CT domain inhibitors; assay type: biochemical; settings: SaPC; CT domain inhibitors
Method in brief: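 WT SaPC (5 μg/mL) was pre-incubated with inhibitor and acetyl-CoA, and the reaction was started with 10× substrate mix (final 25 mM NaHCO3, 2.5 mM ATP, 12 mM pyruvate). MDH-coupled (10 U/mL MDH, 0.12 mM NADH); change in A340 monitored. Inhibitor 0–1 mM or 0–50 mM by compound. MDH-only controls. Triplicate; SD of three trials.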

E418A SaPC [2] = target: T2, E418A SaPC (Staphylococcus aureus, UniProt A0A0H3JRU9, E418A); experiment: Pyruvate carboxylation inhibition assay with CT domain inhibitors; assay type: biochemical; settings: for change of inhibition in the presence of acetyl-CoA: 500 μM acetyl-CoA
WT SaPC [3] = target: T1, WT SaPC; experiment: Pyruvate carboxylation assay; assay type: biochemical; settings: for h (Hill coefficient) / Ka (apparent activation constant): Table 1; for increase of apparent Ka in the presence of L-aspartate: 20 mM L-aspartate vs none
K46A SaPC = K46A SaPC (Staphylococcus aureus, UniProt A0A0H3JRU9, K46A); experiment: Pyruvate carboxylation assay; assay type: biochemical; settings: K46A SaPC; up to 100 mM; nonspecific inhibition above 100 mM
E418A SaPC [4] = target: T2, E418A SaPC; experiment: Pyruvate carboxylation assay; assay type: biochemical; settings: up to 100 mM, nonspecific inhibition above 100 mM
R21A SaPC = R21A SaPC (Staphylococcus aureus, UniProt A0A0H3JRU9, R21A); experiment: Pyruvate carboxylation assay; assay type: biochemical; settings: R21A SaPC; up to 100 mM; nonspecific inhibition above 100 mM
SaPC = settings: cited from earlier work
PC = settings: lacks the nucleotidyl portion; cited from earlier work
[5] = target: ΔBCΔBCCP SaPC (Staphylococcus aureus (strain Mu50 / ATCC 700699)); experiment: SEC
SEC = target: the molecule itself; experiment: SEC
[6] = Acyl-CoA alone, fit to Equation 1 (3′5′ diphosphoadenosine: Equation 2)

O=C(O)C(O)=Cc1ccc2ccccc2n1 [2-hydroxy-3-(quinoline-2-yl)propenoic acid]
change of potency in the presence of acetyl-CoA (WT SaPC [1]): significantly reduced potency | inhibition of pyruvate carboxylation (E418A SaPC [2]): inhibited | change of inhibition in the presence of acetyl-CoA (E418A SaPC [2]): unchanged

Nc1ncnc2c1ncn2[C@@H]1O[C@H](COP(=O)(O)O)[C@@H](OP(=O)(O)O)[C@H]1O [3′5′ diphosphoadenosine, 3’5’-diphosphoadenosine]
h (Hill coefficient) (WT SaPC [3]; Acyl-CoA alone): 1.6 ± 0.7 | Ka (apparent activation constant) (WT SaPC [3]; [6]): 5900 ± 3100 µM | concentration range in which SaPC is activated (WT SaPC [3]; WT SaPC (Figure S2)): up to 7 mM | concentration at which inhibitory (WT SaPC [3]; WT SaPC (Figure S2), attributed to competition with ATP in BC domain): greater than 7 mM | estimated apparent Ka (WT SaPC [3]; WT SaPC, fit to Equation 2, Ki fixed at 5 mM): ~ 5.9 mM

CC(=O)NCCNC(=O)CCNC(=O)[C@H](O)C(C)(C)COP(=O)(O)OP(=O)(O)OC[C@H]1O[C@@H](n2cnc3c(N)ncnc32)[C@H](O)[C@@H]1OP(=O)(O)O [Acetyl-aza(dethia)-CoA, acetyl-aza(dethia)-CoA]
h (Hill coefficient) (WT SaPC [3]; Acyl-CoA alone): 1.3 ± 0.4 | Ka (apparent activation constant) (WT SaPC [3]; [6]): 2500 ± 1000 µM

CC(=O)CCCNC(=O)CCNC(=O)[C@H](O)C(C)(C)COP(=O)(O)OP(=O)(O)OC[C@H]1O[C@@H](n2cnc3c(N)ncnc32)[C@H](O)[C@@H]1OP(=O)(O)O [Acetyl-carba(dethia)-CoA, acetyl-carba(dethia)-CoA]
Ka (apparent activation constant) (WT SaPC [3]; Acyl-CoA + 20 mM L-aspartate): 190 ± 10 µM | h (Hill coefficient) (WT SaPC [3]; Acyl-CoA + 20 mM L-aspartate): 3.1 ± 0.6 | h (Hill coefficient) (WT SaPC [3]; Acyl-CoA alone): 1.5 ± 0.2 | Ka (apparent activation constant) (WT SaPC [3]; [6]): 53 ± 4 µM | increase of apparent Ka in the presence of L-aspartate (WT SaPC [3]; WT SaPC): ~ 4 fold

CC(=O)OCCNC(=O)CCNC(=O)[C@H](O)C(C)(C)COP(=O)(O)OP(=O)(O)OC[C@H]1O[C@@H](n2cnc3c(N)ncnc32)[C@H](O)[C@@H]1OP(=O)(O)O [Acetyl-oxa(dethia)-CoA, acetyl-oxa(dethia)-CoA]
Ka (apparent activation constant) (WT SaPC [3]; Acyl-CoA + 20 mM L-aspartate): 270 ± 20 µM | h (Hill coefficient) (WT SaPC [3]; Acyl-CoA + 20 mM L-aspartate): 3.3 ± 0.7 | h (Hill coefficient) (WT SaPC [3]; Acyl-CoA alone): 1.5 ± 0.3 | Ka (apparent activation constant) (WT SaPC [3]; [6]): 73 ± 11 µM | increase of apparent Ka in the presence of L-aspartate (WT SaPC [3]; WT SaPC): ~ 4 fold

N[C@@H](CC(=O)O)C(=O)O [L-aspartate]
inhibition of pyruvate carboxylation (K46A SaPC): not inhibited | inhibition of pyruvate carboxylation (E418A SaPC [4]): not inhibited | inhibition of pyruvate carboxylation (R21A SaPC): not inhibited | decrease of kcat in the presence of inhibitor (SaPC): 2-5 fold

N[C@@H](CCC(=O)O)C(=O)O [L-glutamate]
concentration at which pyruvate carboxylation is inhibited (WT SaPC [3]; WT SaPC, nonspecific effect (Figure S5)): exceeding 100 mM

CC(=O)SCCNC(=O)CCNC(=O)[C@H](O)C(C)(C)CO [acetylpantetheine]
binding and activation of PC (PC): binds to but does not activate PC

O=C(O)C(=O)Cc1ccccc1 [phenylpyruvate]
change of potency in the presence of acetyl-CoA (WT SaPC [1]): significantly reduced potency | inhibition of pyruvate carboxylation (E418A SaPC [2]): inhibited | change of inhibition in the presence of acetyl-CoA (E418A SaPC [2]): unchanged

ΔBCΔBCCP SaPC (domain or fragment)
stoichiometry N [5]: 2

B1: Staphylococcus aureus pyruvate carboxylase, wild type (enzyme)
chain: MKQIKKLLVANRGEIAIRIFRAAAELDISTVAIYSNEDKSSLHRYKADESYLVGSDLGPAESYLNIERIIDVAKQANVDAIHPGYGFLSENEQFARRCAEEGIKFIGPHLEHLDMFGDKVKARTTAIKADLPVIPGTDGPIKSYELAKEFAEEAGFPLMIKATSGGGGKGMRIVREESELEDAFHRAKSEAEKSFGNSEVYIERYIDNPKHIEVQVIGDEHGNIVHLFERDCSVQRRHQKVVEVAPSVGLSPTLRQRICDAAIQLMENIKYVNAGTVEFLVSGDEFFFIEVNPRVQVEHTITEMVTGIDIVKTQILVAAGADLFGEEINMPQQKDITTLGYAIQCRITTEDPLNDFMPDTGTIIAYRSSGGFGVRLDAGDGFQGAEISPYYDSLLVKLSTHAISFKQAEEKMVRSLREMRIRGVKTNIPFLINVMKNKKFTSGDYTTKFIEETPELFDIQPSLDRGTKTLEYIGNVTINGFPNVEKRPKPDYELASIPTVSSSKIASFSGTKQLLDEVGPKGVAEWVKKQDDVLLTDTTFRDAHQSLLATRVRTKDMINIASKTADVFKDGFSLEMWGGATFDVAYNFLKENPWERLERLRKAIPNVLFQMLLRASNAVGYKNYPDNVIHKFVQESAKAGIDVFRIFDSLNWVDQMKVANEAVQEAGKISEGTICYTGDILNPERSNIYTLEYYVKLAKELEREGFHILAIKDMAGLLKPKAAYELIGELKSAVDLPIHLHTHDTSGNGLLTYKQAIDAGVDIIDTAVASMSGLTSQPSANSLYYALNGFPRHLRTDIEGMESLSHYWSTVRTYYSDFESDIKSPNTEIYQHEMPGGQYSNLSQQAKSLGLGERFDEVKDMYRRVNFLFGDIVKVTPSSKVVGDMALYMVQNDLDEQSVITDGYKLDFPESVVSFFKGEIGQPVNGFNKDLQAVILKGQEALTARPGEYLEPVDFEKVRELLEEEQQGPVTEQDIISYVLYPKVYEQYIQTRNQYGNLSLLDTPTFFFGMRNGETVEIEIDKGKRLIIKLETISEPDENGNRTIYYAMNGQARRIYIKDENVHTNANVKPKADKSNPSHIGAQMPGSVTEVKVSVGETVKANQPLLITEAMKMETTIQAPFDGVIKQVTVNNGDTIATGDLLIEIEKATD
modifications: biotin, covalently tethered to the BCCP domain (co-expressed with BirA to ensure complete biotinylation; residue not stated)
stoichiometry N (SEC): 4

B2: K46A SaPC (enzyme)
chain: B1 chain with K46A
modifications: biotin, covalently tethered to the BCCP domain (co-expressed with BirA to ensure complete biotinylation; residue not stated)
stoichiometry N (SEC): 4

B3: E418A SaPC (enzyme)
chain: B1 chain with E418A
modifications: biotin, covalently tethered to the BCCP domain (co-expressed with BirA to ensure complete biotinylation; residue not stated)
stoichiometry N (SEC): 4

B4: R21A SaPC (enzyme)
chain: B1 chain with R21A
modifications: biotin, covalently tethered to the BCCP domain (co-expressed with BirA to ensure complete biotinylation; residue not stated)
stoichiometry N (SEC): 4
